# Calls of active or inactive are those of the source. No cut-off for these calls is given here.
# What was measured:
# U-937 = assay: Antiproliferative activity against human U937 cells after 24 hrs by MTT assay; type: functional; details: U-937, 24 h
# Procedure, shortened: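 U937 cells kept in RPMI 1640 with 10% FBS, 1% penicillin/streptomycin and 25 mM HEPES (37 °C, 5% CO₂). Seeded at 5×10³ cells/well and held 24 h before exposure to 12 concentrations in 3-fold serial dilution. MTT reduction read at 570 nm. IC50 obtained by curve fitting.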
# [1] = Antiproliferative activity against human A375P cells after 24 hrs by MTT assay; type: functional
# Procedure, shortened: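 A375P cells grown in DMEM with 10% FBS and 1% penicillin/streptomycin at 37 °C, 5% CO₂. Harvested with trypsin-EDTA, seeded at 5×10³ cells/well and incubated 24 h before dosing with a 12-point, 3-fold serial dilution. Viability by MTT reduction, absorbance at 590 nm. IC50 derived by curve fitting.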
# [2] = biological target: T1, Macrophage colony-stimulating factor 1 receptor (Homo sapiens, UniProt P07333); assay: Inhibition of human FMS using myelin basic protein as substrate after 40 mins in presence of [gamma-33P]-ATP by liquid scintillation counting method
# Procedure, shortened: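 Radiometric filter-binding assay with human FMS (5–10 mU) in 25 mM Tris pH 7.5, 0.02 mM EGTA, 0.66 mg/mL myelin basic protein and 10 mM magnesium acetate, with [γ-33P]ATP (approx. 500 cpm/pmol). Started with Mg-ATP mix and run 40 min at room temperature. Stopped with 3% phosphoric acid, spotted on P30 filtermat, washed in 75 mM phosphoric acid then methanol, scintillation counted.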
# [3] = biological target: Receptor-type tyrosine-protein kinase FLT3 (Homo sapiens) (UniProt P36888); assay: Inhibition of human FLT3 using EAIYAAPFAKKK peptide as substrate at 10 uM after 40 mins in presence of [gamma-33P]-ATP by liquid scintillation counting method
# [4] = biological target: Vascular endothelial growth factor receptor 3 (Homo sapiens) (UniProt P35916); assay: Inhibition of human FLT4 using poly[Glu:Tyr] (4:1) as substrate at 10 uM after 40 mins in presence of [gamma-33P]-ATP by liquid scintillation counting method
# [5] = biological target: T2, Platelet-derived growth factor receptor beta (Homo sapiens, UniProt P09619); assay: Inhibition of human PDGFRb using poly[Glu:Tyr] (4:1) as substrate at 10 uM after 40 mins in presence of [gamma-33P]-ATP by liquid scintillation counting method
# [6] = biological target: T3, Proto-oncogene tyrosine-protein kinase receptor Ret (Homo sapiens, UniProt P07949); assay: Inhibition of human RET using KKKVSRSGLYRSPSMPENLNRPR as substrate at 10 uM after 40 mins in presence of [gamma-33P]-ATP by liquid scintillation counting method
# [7] = biological target: T4, Receptor-type tyrosine-protein kinase FLT3 (Homo sapiens, UniProt P36888); assay: Inhibition of FLT3 (unknown origin) after 40 mins in presence of [gamma-33P]-ATP by liquid scintillation counting method
# T4 sequence (P36888 whole entry): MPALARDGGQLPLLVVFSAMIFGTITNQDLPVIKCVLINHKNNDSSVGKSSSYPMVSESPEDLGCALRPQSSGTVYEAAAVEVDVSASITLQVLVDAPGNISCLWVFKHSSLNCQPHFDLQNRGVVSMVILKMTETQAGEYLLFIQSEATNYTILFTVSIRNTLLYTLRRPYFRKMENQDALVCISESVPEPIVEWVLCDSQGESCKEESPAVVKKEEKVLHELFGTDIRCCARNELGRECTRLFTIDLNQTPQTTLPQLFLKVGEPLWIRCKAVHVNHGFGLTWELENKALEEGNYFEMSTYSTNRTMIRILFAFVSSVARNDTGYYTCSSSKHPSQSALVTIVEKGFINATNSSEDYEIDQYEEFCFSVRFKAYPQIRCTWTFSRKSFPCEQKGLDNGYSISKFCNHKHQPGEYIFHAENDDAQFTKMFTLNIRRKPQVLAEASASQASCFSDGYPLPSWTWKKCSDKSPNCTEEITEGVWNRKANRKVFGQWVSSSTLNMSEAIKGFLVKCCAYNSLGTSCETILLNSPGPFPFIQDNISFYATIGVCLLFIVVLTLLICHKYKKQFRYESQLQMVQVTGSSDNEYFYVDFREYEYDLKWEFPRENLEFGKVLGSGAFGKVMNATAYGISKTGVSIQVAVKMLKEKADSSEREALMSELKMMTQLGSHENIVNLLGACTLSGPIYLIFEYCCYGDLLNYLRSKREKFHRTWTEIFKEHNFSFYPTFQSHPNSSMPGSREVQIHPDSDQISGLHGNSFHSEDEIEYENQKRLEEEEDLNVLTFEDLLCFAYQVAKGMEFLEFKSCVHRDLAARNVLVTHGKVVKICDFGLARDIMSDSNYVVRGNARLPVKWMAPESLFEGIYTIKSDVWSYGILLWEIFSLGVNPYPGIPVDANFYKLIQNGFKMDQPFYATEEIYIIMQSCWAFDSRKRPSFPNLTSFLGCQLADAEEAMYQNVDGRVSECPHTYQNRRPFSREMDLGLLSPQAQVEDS
# [8] = biological target: T2, Platelet-derived growth factor receptor beta; assay: Inhibition of PDGFRb (unknown origin) after 40 mins in presence of [gamma-33P]-ATP by liquid scintillation counting method
# [9] = biological target: T3, Proto-oncogene tyrosine-protein kinase receptor Ret; assay: Inhibition of RET (unknown origin) after 40 mins in presence of [gamma-33P]-ATP by liquid scintillation counting method
# [10] = biological target: T1, Macrophage colony-stimulating factor 1 receptor; assay: Inhibition of human FMS using myelin basic protein as substrate at 10 uM after 40 mins in presence of [gamma-33P]-ATP by liquid scintillation counting method
# T2 sequence (P09619 whole entry): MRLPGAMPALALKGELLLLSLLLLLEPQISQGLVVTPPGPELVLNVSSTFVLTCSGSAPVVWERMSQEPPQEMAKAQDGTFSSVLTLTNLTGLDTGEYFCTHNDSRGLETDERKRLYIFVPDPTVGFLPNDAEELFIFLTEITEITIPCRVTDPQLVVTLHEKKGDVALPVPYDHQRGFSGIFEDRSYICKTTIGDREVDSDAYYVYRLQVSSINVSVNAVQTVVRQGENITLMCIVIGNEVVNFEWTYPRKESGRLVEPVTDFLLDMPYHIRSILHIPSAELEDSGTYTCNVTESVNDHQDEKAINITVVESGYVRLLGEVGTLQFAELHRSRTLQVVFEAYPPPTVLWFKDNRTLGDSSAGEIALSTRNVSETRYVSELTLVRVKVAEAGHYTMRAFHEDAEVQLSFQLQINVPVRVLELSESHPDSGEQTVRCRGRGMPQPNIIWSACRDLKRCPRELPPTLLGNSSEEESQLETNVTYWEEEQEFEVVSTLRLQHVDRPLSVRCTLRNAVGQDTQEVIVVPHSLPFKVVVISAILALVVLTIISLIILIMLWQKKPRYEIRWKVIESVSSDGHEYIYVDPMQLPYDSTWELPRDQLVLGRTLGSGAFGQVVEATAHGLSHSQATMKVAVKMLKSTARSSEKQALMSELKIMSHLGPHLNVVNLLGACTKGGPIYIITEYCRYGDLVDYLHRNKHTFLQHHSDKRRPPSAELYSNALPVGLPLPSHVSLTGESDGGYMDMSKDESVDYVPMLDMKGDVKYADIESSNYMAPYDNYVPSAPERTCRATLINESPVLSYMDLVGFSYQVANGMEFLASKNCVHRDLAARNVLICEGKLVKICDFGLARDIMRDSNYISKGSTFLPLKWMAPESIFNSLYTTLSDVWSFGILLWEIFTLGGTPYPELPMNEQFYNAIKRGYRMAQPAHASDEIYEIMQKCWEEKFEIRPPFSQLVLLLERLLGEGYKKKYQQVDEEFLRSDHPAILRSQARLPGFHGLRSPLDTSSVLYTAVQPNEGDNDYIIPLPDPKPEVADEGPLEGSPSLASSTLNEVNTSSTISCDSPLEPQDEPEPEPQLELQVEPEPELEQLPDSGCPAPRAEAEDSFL
# T3 sequence (P07949 whole entry): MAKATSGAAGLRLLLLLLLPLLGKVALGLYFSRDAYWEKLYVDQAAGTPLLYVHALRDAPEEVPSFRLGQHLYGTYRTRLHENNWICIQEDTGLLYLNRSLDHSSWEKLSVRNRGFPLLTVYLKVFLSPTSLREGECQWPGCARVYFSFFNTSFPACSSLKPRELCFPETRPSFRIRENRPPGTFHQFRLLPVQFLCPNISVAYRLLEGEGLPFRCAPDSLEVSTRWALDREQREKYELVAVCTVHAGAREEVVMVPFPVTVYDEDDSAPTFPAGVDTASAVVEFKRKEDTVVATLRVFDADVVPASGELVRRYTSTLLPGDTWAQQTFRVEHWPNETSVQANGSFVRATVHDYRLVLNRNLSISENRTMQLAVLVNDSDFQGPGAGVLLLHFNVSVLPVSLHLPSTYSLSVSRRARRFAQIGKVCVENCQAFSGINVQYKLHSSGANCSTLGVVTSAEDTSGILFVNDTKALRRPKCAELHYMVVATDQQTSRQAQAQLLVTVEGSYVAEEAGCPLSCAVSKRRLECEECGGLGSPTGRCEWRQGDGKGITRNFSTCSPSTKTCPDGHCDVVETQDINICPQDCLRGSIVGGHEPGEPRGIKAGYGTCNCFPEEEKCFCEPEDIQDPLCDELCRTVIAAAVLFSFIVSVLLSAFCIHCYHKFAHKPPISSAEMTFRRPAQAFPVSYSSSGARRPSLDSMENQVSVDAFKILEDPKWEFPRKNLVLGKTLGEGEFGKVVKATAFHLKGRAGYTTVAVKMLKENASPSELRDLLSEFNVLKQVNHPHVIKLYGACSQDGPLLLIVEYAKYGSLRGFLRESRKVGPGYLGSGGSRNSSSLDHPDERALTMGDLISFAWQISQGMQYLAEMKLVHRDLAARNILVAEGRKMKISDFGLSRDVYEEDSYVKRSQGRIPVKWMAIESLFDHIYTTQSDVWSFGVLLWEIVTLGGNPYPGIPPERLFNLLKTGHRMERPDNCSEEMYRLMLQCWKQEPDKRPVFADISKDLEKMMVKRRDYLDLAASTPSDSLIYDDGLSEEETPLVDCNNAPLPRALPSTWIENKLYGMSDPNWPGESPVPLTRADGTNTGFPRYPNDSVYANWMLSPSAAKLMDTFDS
# T1 sequence (P07333 whole entry): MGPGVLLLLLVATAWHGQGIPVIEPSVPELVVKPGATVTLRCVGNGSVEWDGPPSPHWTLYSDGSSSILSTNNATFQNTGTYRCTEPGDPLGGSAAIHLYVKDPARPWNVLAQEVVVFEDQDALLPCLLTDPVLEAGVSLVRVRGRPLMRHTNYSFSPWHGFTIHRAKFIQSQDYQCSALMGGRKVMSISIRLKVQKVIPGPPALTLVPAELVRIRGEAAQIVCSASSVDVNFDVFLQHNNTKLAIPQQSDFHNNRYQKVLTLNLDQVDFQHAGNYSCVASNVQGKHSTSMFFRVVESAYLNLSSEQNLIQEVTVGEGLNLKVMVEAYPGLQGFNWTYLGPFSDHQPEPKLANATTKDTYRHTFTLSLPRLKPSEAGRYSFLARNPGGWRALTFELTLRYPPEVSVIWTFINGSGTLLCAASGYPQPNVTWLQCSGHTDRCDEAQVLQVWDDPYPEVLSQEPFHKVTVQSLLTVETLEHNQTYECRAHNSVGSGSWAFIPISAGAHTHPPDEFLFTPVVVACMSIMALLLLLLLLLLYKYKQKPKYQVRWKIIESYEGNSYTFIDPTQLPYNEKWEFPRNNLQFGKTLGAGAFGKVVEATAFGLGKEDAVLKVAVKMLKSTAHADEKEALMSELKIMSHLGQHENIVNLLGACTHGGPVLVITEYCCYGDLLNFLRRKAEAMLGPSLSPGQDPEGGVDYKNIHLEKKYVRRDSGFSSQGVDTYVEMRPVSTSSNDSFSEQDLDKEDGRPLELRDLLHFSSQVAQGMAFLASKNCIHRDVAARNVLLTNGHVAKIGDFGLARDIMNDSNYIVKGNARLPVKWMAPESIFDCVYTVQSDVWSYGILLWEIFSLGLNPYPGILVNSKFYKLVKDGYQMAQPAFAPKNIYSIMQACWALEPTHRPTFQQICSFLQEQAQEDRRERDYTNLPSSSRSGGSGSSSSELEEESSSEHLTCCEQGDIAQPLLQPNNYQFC
# Vascular endothelial growth factor receptor 3 (Homo sapiens), sequence (P35916 whole entry): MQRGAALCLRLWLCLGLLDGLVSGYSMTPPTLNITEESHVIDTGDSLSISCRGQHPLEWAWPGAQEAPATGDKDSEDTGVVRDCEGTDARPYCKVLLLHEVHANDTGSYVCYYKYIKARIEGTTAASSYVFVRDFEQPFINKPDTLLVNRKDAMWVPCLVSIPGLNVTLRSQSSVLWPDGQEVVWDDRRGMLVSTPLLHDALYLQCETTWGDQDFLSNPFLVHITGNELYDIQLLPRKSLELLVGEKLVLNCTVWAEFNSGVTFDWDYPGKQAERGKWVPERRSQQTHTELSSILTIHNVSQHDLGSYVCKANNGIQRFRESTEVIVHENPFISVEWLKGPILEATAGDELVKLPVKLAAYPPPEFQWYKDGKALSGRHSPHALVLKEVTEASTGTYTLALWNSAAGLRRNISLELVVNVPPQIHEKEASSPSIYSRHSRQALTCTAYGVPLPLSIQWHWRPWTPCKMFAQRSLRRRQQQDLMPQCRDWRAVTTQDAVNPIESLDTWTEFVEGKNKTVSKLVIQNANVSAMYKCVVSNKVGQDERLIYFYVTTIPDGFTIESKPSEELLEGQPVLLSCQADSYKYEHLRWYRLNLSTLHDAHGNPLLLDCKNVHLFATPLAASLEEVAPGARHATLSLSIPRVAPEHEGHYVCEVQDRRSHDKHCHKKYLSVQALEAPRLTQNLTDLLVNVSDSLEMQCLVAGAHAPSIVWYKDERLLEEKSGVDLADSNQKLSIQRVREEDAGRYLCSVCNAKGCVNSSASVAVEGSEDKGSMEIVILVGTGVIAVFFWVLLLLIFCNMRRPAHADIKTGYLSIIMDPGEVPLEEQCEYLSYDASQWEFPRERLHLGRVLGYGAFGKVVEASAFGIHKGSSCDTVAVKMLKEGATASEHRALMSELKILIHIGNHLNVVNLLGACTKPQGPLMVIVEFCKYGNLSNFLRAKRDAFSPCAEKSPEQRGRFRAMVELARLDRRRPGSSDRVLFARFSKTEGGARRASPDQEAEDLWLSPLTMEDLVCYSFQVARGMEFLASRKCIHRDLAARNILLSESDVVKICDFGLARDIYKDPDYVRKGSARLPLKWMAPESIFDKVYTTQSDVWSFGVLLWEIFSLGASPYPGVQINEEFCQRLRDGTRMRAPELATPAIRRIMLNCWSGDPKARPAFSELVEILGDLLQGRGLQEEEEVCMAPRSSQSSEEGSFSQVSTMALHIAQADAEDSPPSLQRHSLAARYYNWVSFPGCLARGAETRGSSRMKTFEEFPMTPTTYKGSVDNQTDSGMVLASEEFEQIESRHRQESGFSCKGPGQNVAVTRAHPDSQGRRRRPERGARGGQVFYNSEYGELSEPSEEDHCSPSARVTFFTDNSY
Structure (SMILES),GI50 (U-937) [µM],GI50 [1] [µM],further results
O=C1CC(c2cccc(NC(=O)c3ccccc3-c3ccccc3)c2)=Nc2cscc2N1,1.03,3.25,–
O=C(Cc1c[nH]c2ccccc12)Nc1ccc(C2=Nc3cscc3NC(=O)C2)cc1,> 30,> 30,–
CNC(=O)c1cc(Oc2ccc(NC(=O)Nc3ccc(Cl)c(C(F)(F)F)c3)cc2)ccn1 [SORAFENIB],2.34,3.4,–
O=C1CC(c2ccc(NC(=O)Nc3ccc(Cl)cc3)cc2)=Nc2cscc2N1,0.964,3.12,–
O=C1CC(c2cccc(NC(=O)Nc3ccc(Cl)c(Cl)c3)c2)=Nc2cscc2N1,3.2,11,–
CN1CCN(c2cc(C(=O)Nc3cccc(C4=Nc5cscc5NC(=O)C4)c3)cc(C(F)(F)F)c2)CC1,–,3.04,–
Cc1c(C)c2c(c(C)c1O)CC[C@](C)(C(=O)Nc1cccc(C3=Nc4cscc4NC(=O)C3)c1)O2,–,> 30,–
O=C1CC(c2cccc(NC(=O)c3cnn(-c4ccccc4)c3C(F)(F)F)c2)=Nc2cscc2N1,9.64,–,–
O=C(Cc1ccc(-c2ccccc2)cc1)Nc1ccc(C2=Nc3cscc3NC(=O)C2)cc1,–,8.7,–
O=C1CC(c2ccc(NC(=O)Nc3ccc(Cl)c(C(F)(F)F)c3)cc2)=Nc2cscc2N1,4.08,1.7,–
O=C1CC(c2cccc(NC(=O)c3cnc4ccccc4c3)c2)=Nc2cscc2N1,–,6.87,–
O=C1CC(c2cccc(NC(=O)Nc3ccc(Cl)cc3)c2)=Nc2cscc2N1,4.55,5.04,–
O=C(Cc1c[nH]c2ccccc12)Nc1cccc(C2=Nc3cscc3NC(=O)C2)c1,> 30,> 30,–
CCN1CCN(Cc2ccc(NC(=O)Nc3cccc(C4=Nc5cscc5NC(=O)C4)c3)cc2C(F)(F)F)CC1,2.75,1.82,–
O=C1CC(c2ccc(NC(=O)c3cnn(-c4ccccc4)c3C(F)(F)F)cc2)=Nc2cscc2N1,–,6.85,–
CN1CCN(c2cc(C(=O)Nc3ccc(C4=Nc5cscc5NC(=O)C4)cc3)cc(C(F)(F)F)c2)CC1,> 30,> 30,–
O=C1CC(c2ccc(NC(=O)c3cc(N4CCOCC4)cc(C(F)(F)F)c3)cc2)=Nc2cscc2N1,–,3.45,–
O=C1CC(c2ccc(NC(=O)c3ccccc3-c3ccccc3)cc2)=Nc2cscc2N1,3.77,> 30,–
CCN1CCN(Cc2ccc(NC(=O)Nc3ccc(C4=Nc5cscc5NC(=O)C4)cc3)cc2C(F)(F)F)CC1,–,0.32,IC50 [2]: 3.73 nM; inhibition [3]: Active; inhibition [4]: Active; inhibition [5]: Active; inhibition [6]: Active; IC50 [7]: 27.9 nM; IC50 [8]: 63.4 nM; IC50 [9]: 71.6 nM; inhibition [10]: Active
O=C1CC(c2cccc(NC(=O)Nc3ccc(Cl)c(C(F)(F)F)c3)c2)=Nc2cscc2N1,14.3,8.25,–
O=C1CC(c2ccc(NC(=O)Nc3ccc(Cl)c(Cl)c3)cc2)=Nc2cscc2N1,–,2.06,–
O=C1CC(c2ccc(NC(=O)c3ccc(Cl)c(C(F)(F)F)c3)cc2)=Nc2cscc2N1,–,7.85,–
CC(=O)N1CCC(C(=O)Nc2ccc(C3=Nc4cscc4NC(=O)C3)cc2)CC1,–,> 30,–
O=C1CC(c2cccc(NC(=O)c3ccc(Cl)c(C(F)(F)F)c3)c2)=Nc2cscc2N1,–,4.99,–
O=C1CC(c2cccc(NC(=O)c3cc(N4CCOCC4)cc(C(F)(F)F)c3)c2)=Nc2cscc2N1,–,1.98,–
